# Results: publication PMC6001286 (Advanced biosystems, 2017)
# Starred links: 1 amine or outer side, 2 acyl side, 3 side chain; linkers in the order of their positions; H or OH if unused. Positions of bridges follow the written chain, without caps; N, C: chain ends. Non-standard residues stand in square brackets, D forms with d. Primed or numbered codes have the meaning given here. *: point of attachment. PEG2′ = PEG2 (Ebes) spacer between FITC and the peptide N-terminus, O=C(CCC(=O)[*:2])NCCOCCOCCN[*:1]; FITC = O=C1OC2(c3ccc(O)cc3Oc3cc(O)ccc32)c2ccc(NC(=S)*)cc21; Phe(3,5-F2) = N[C@@H](Cc1cc(F)cc(F)c1)C(=O)O; Hyp = O=C(O)[C@@H]1C[C@@H](O)CN1
# Columns and labels:
# [1] = on-bead flow cytometry binding to healthy plasma exosomes; design: species or system human; settings: exosomes isolated by ultracentrifugation
# Outline: (§1)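 Exosomes were isolated by ultracentrifugation: Jurkat EV-depleted culture supernatant, or whole plasma from three healthy donors. Spins were 300 × g, 2,000 × g and 10,000 × g, then twice 100,000 × g for 2 hr at 4°C. Exosomes (10 μg protein) were labeled overnight with FITC-PEG peptide or scrambled analogue (1 μL of 5 mM). Free peptide was removed by 3000 Da spin column. Samples were adsorbed to 3.9 μm aldehyde/sulfate latex beads for flow cytometry. Triplicates, ≥10,000 beads each.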
# [2] = on-bead flow cytometry binding to Jurkat exosomes; design: species or system human; settings: α4β1-expressing, data not shown
# Outline: as §1
# Jurkat tumor cells = experiment: flow cytometry binding to Jurkat cells; type: cell-based, human; settings: α4β1-expressing; data not shown
# Outline: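 Jurkat cells were grown in RPMI 1640 with 10% FBS and penicillin/streptomycin (37°C, 5% CO2). Cells were incubated 30 min in 3% FBS/PBS with FITC-PEG-labeled peptide or scrambled analogue at 1 μM; anti-α3-FITC was used at 1 μg per million cells. Cells were washed thrice and resuspended in 3% FBS with 1% sodium azide. Three replicates, ≥10,000 gated cells each.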
Substance,binding to healthy human plasma exosomes [1],binding to Jurkat exosomes [2],binding to Jurkat cells (Jurkat tumor cells)
"[cGd-Hyp-Phe(3,5-diF)-G-NcR] (disulfide) [scr-LXY30]",limited binding,–,–
"scr-LXY30-Fl: scr-LXY30 labeled with fluorescein isothiocyanate dye via PEG2 spacer at the peptide N-terminus ({FITC-PEG2′}-[dC]G[dD][Hyp][Phe(3,5-F2)]GN[dC]R-NH2; disulfide 1-8)",did not exhibit significant binding,minimal extent,minimal extent
